# Numbered stars: 1 amine (or outer) side, 2 acyl side, 3 side chain; on linkers, the order of the positions; unused ones are H or OH. Bridge positions count the residues as written; N and C are the ends. Square brackets hold non-standard residues; d marks the D form. Peptide text beside a SMILES is read from it. X1 = O=C([C@H](CC1C=Nc2ccccc21)N[*:1])[*:2]; Nle = CCCC[C@H](N)C(=O)O; Nva = CCC[C@H](N)C(=O)O; Abu = CC[C@H](N)C(=O)O
# Target: Neuronal acetylcholine receptor; alpha3/beta4 (Rattus norvegicus) (UniProt P04757+P12392)
# Test: Antagonist activity at rat alpha3beta4 nAChR expressed in HEK293 cells assessed as inhibition of epibatadine-induced effect at 10 uM after 30 mins by fluorescent membrane potential assay relative to mecamylamine
# Type: cell-based
# Method in brief: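 Rat α3β4 nAChR stably expressed in HEK293 cells; crude, SPE-desalted individual peptides tested at 10 μM in HBSS with membrane potential blue dye, 30 min at 37 °C. Fluorescence change read after epibatidine (0.1 μM). Percent inhibition set against 10 μM mecamylamine taken as 100%.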
row,Structure (SMILES),inhibition [%]
1,"CCCC[C@@H]1NC(=O)[C@H](CO)NC(=O)[C@@H]2CSSC[C@@H](C(=O)O)NC(=O)[C@@H]3CCCN3C(=O)[C@H](CCC)NC(=O)[C@H](Cc3c[nH]c4ccccc34)NC(=O)[C@H](Cc3ccccc3)NC(=O)[C@H](CSSC[C@H](NC(=O)CN)C(=O)N2)NC(=O)[C@H](CC)NC(=O)[C@@H]2CCCN2C1=O (H-GCCS[Nle]P[Abu]CFW[Nva]PC-OH; disulfide 2-8, 3-13)",41.1
2,"CCCC[C@@H]1NC(=O)[C@H](Cc2c[nH]c3ccccc23)NC(=O)[C@H](Cc2ccccc2)NC(=O)[C@@H]2CSSC[C@H](NC(=O)CN)C(=O)N[C@@H](CSSC[C@@H](C(=O)O)NC(=O)[C@@H]3CCCN3C1=O)C(=O)N[C@@H](CO)C(=O)N[C@@H](CCCC)C(=O)N1CCC[C@H]1C(=O)N1CCC[C@H]1C(=O)N2 (H-GCCS[Nle]PPCFW[Nle]PC-OH; disulfide 2-8, 3-13)",14.2
3,CCCC[C@@H]1NC(=O)[C@H](CO)NC(=O)[C@@H]2CSSC[C@@H](C(=O)O)NC(=O)[C@H](Cc3ccc(O)cc3)NC(=O)[C@H](CCC)NC(=O)[C@H](CC)NC(=O)[C@H]([C@H](C)CC)NC(=O)[C@H](CSSC[C@H](NC(=O)CN)C(=O)N2)NC(=O)[C@@H]2CCCN2C(=O)[C@@H]2CCCN2C1=O,50.9
4,CCCC[C@@H]1NC(=O)[C@H](CO)NC(=O)[C@@H]2CSSC[C@@H](C(=O)O)NC(=O)[C@H](Cc3ccc(O)cc3)NC(=O)[C@H](CCC)NC(=O)[C@H](CC)NC(=O)[C@H]([C@H](C)CC)NC(=O)[C@H](CSSC[C@H](NC(=O)CN)C(=O)N2)NC(=O)[C@H](CC)NC(=O)[C@@H]2CCCN2C1=O,59.4
5,"CCCC[C@@H]1NC(=O)[C@H](CC)NC(=O)[C@H](Cc2ccccc2)NC(=O)[C@@H]2CSSC[C@H](NC(=O)CN)C(=O)N[C@@H](CSSC[C@@H](C(=O)O)NC(=O)[C@@H]3CCCN3C1=O)C(=O)N[C@@H](CO)C(=O)N[C@@H](Cc1cnc[nH]1)C(=O)N1CCC[C@H]1C(=O)N1CCC[C@H]1C(=O)N2 (H-GCCSHPPCF[Abu][Nle]PC-OH; disulfide 2-8, 3-13)",29.1
6,"CCC[C@@H]1NC(=O)[C@H](Cc2c[nH]c3ccccc23)NC(=O)[C@H](Cc2ccccc2)NC(=O)[C@@H]2CSSC[C@H](NC(=O)CN)C(=O)N[C@@H](CSSC[C@@H](C(=O)O)NC(=O)[C@H](Cc3ccc(O)cc3)NC1=O)C(=O)N[C@@H](CO)C(=O)N[C@@H](Cc1cnc[nH]1)C(=O)N1CCC[C@H]1C(=O)N[C@@H](CC)C(=O)N2 (H-GCCSHP[Abu]CFW[Nva]YC-OH; disulfide 2-8, 3-13)",72.1
7,CCCC[C@@H]1NC(=O)[C@H](CC)NC(=O)[C@H]([C@H](C)CC)NC(=O)[C@@H]2CSSC[C@H](NC(=O)CN)C(=O)N[C@@H](CSSC[C@@H](C(=O)O)NC(=O)[C@@H]3CCCN3C1=O)C(=O)N[C@@H](CO)C(=O)N[C@@H](Cc1cnc[nH]1)C(=O)N1CCC[C@H]1C(=O)N1CCC[C@H]1C(=O)N2,38.1
8,"CCCC[C@@H]1NC(=O)[C@H](CO)NC(=O)[C@@H]2CSSC[C@@H](C(=O)O)NC(=O)[C@@H]3CCCN3C(=O)[C@H](CCC)NC(=O)[C@H](CC)NC(=O)[C@H](Cc3ccccc3)NC(=O)[C@H](CSSC[C@H](NC(=O)CN)C(=O)N2)NC(=O)[C@H](CC)NC(=O)[C@@H]2CCCN2C1=O (H-GCCS[Nle]P[Abu]CF[Abu][Nva]PC-OH; disulfide 2-8, 3-13)",40.3
9,"CCCC[C@@H]1NC(=O)[C@H](CO)NC(=O)[C@@H]2CSSC[C@@H](C(=O)O)NC(=O)[C@@H]3CCCN3C(=O)[C@H](CCC)NC(=O)[C@H](Cc3c[nH]c4ccccc34)NC(=O)[C@H](Cc3ccccc3)NC(=O)[C@H](CSSC[C@H](NC(=O)CN)C(=O)N2)NC(=O)[C@@H]2CCCN2C(=O)[C@@H]2CCCN2C1=O (H-GCCS[Nle]PPCFW[Nva]PC-OH; disulfide 2-8, 3-13)",37.1
10,CCCC[C@@H]1NC(=O)[C@H](CC)NC(=O)[C@H]([C@H](C)CC)NC(=O)[C@@H]2CSSC[C@H](NC(=O)CN)C(=O)N[C@@H](CSSC[C@@H](C(=O)O)NC(=O)[C@H](Cc3ccc(O)cc3)NC1=O)C(=O)N[C@@H](CO)C(=O)N[C@@H](CCCC)C(=O)N1CCC[C@H]1C(=O)N1CCC[C@H]1C(=O)N2,63.8
11,CCC[C@@H]1NC(=O)[C@H](Cc2c[nH]c3ccccc23)NC(=O)[C@H]([C@H](C)CC)NC(=O)[C@@H]2CSSC[C@H](NC(=O)CN)C(=O)N[C@@H](CSSC[C@@H](C(=O)O)NC(=O)[C@@H]3CCCN3C1=O)C(=O)N[C@@H](CO)C(=O)N[C@@H](Cc1cnc[nH]1)C(=O)N1CCC[C@H]1C(=O)N1CCC[C@H]1C(=O)N2,44.8
12,CCCC[C@@H]1NC(=O)[C@H](CO)NC(=O)[C@@H]2CSSC[C@@H](C(=O)O)NC(=O)[C@H](Cc3ccc(O)cc3)NC(=O)[C@H](CCC)NC(=O)[C@H](Cc3c[nH]c4ccccc34)NC(=O)[C@H]([C@H](C)CC)NC(=O)[C@H](CSSC[C@H](NC(=O)CN)C(=O)N2)NC(=O)[C@@H]2CCCN2C(=O)[C@@H]2CCCN2C1=O,58.3
13,"CCCC[C@@H]1NC(=O)[C@H](CC)NC(=O)[C@H](Cc2ccccc2)NC(=O)[C@@H]2CSSC[C@H](NC(=O)CN)C(=O)N[C@@H](CSSC[C@@H](C(=O)O)NC(=O)[C@@H]3CCCN3C1=O)C(=O)N[C@@H](CO)C(=O)N[C@@H](CCCC)C(=O)N1CCC[C@H]1C(=O)N[C@@H](CC)C(=O)N2 (H-GCCS[Nle]P[Abu]CF[Abu][Nle]PC-OH; disulfide 2-8, 3-13)",36.6
14,CCC[C@@H]1NC(=O)[C@H](CC)NC(=O)[C@H]([C@H](C)CC)NC(=O)[C@@H]2CSSC[C@H](NC(=O)CN)C(=O)N[C@@H](CSSC[C@@H](C(=O)O)NC(=O)[C@H](Cc3ccc(O)cc3)NC1=O)C(=O)N[C@@H](CO)C(=O)N[C@@H](Cc1cnc[nH]1)C(=O)N1CCC[C@H]1C(=O)N1CCC[C@H]1C(=O)N2,62.3
15,CCCC[C@@H]1NC(=O)[C@H](Cc2c[nH]c3ccccc23)NC(=O)[C@H]([C@H](C)CC)NC(=O)[C@@H]2CSSC[C@H](NC(=O)CN)C(=O)N[C@@H](CSSC[C@@H](C(=O)O)NC(=O)[C@@H]3CCCN3C1=O)C(=O)N[C@@H](CO)C(=O)N[C@@H](CCCC)C(=O)N1CCC[C@H]1C(=O)N1CCC[C@H]1C(=O)N2,6.3
16,CCC[C@@H]1NC(=O)[C@H](CC)NC(=O)[C@H]([C@H](C)CC)NC(=O)[C@@H]2CSSC[C@H](NC(=O)CN)C(=O)N[C@@H](CSSC[C@@H](C(=O)O)NC(=O)[C@@H]3CCCN3C1=O)C(=O)N[C@@H](CO)C(=O)N[C@@H](Cc1cnc[nH]1)C(=O)N1CCC[C@H]1C(=O)N[C@@H](CC)C(=O)N2,41.2
17,CCCC[C@@H]1NC(=O)[C@H](CO)NC(=O)[C@@H]2CSSC[C@@H](C(=O)O)NC(=O)[C@H](Cc3ccc(O)cc3)NC(=O)[C@H](CCC)NC(=O)[C@H](Cc3c[nH]c4ccccc34)NC(=O)[C@H]([C@H](C)CC)NC(=O)[C@H](CSSC[C@H](NC(=O)CN)C(=O)N2)NC(=O)[C@H](CC)NC(=O)[C@@H]2CCCN2C1=O,61.9
18,"CCCC[C@@H]1NC(=O)[C@H](CO)NC(=O)[C@@H]2CSSC[C@@H](C(=O)O)NC(=O)[C@@H]3CCCN3C(=O)[C@H](CCC)NC(=O)[C@H](CC)NC(=O)[C@H](Cc3ccccc3)NC(=O)[C@H](CSSC[C@H](NC(=O)CN)C(=O)N2)NC(=O)[C@@H]2CCCN2C(=O)[C@@H]2CCCN2C1=O (H-GCCS[Nle]PPCF[Abu][Nva]PC-OH; disulfide 2-8, 3-13)",35.7
19,"CCC[C@@H]1NC(=O)[C@H](CC)NC(=O)[C@H](Cc2ccccc2)NC(=O)[C@@H]2CSSC[C@H](NC(=O)CN)C(=O)N[C@@H](CSSC[C@@H](C(=O)O)NC(=O)[C@@H]3CCCN3C1=O)C(=O)N[C@@H](CO)C(=O)N[C@@H](Cc1cnc[nH]1)C(=O)N1CCC[C@H]1C(=O)N1CCC[C@H]1C(=O)N2 (H-GCCSHPPCF[Abu][Nva]PC-OH; disulfide 2-8, 3-13)",36
20,"CCC[C@@H]1NC(=O)[C@H](Cc2c[nH]c3ccccc23)NC(=O)[C@H](Cc2ccccc2)NC(=O)[C@@H]2CSSC[C@H](NC(=O)CN)C(=O)N[C@@H](CSSC[C@@H](C(=O)O)NC(=O)[C@@H]3CCCN3C1=O)C(=O)N[C@@H](CO)C(=O)N[C@@H](Cc1cnc[nH]1)C(=O)N1CCC[C@H]1C(=O)N1CCC[C@H]1C(=O)N2 (H-GCCSHPPCFW[Nva]PC-OH; disulfide 2-8, 3-13)",49
21,CCC[C@@H]1NC(=O)[C@H](Cc2c[nH]c3ccccc23)NC(=O)[C@H]([C@H](C)CC)NC(=O)[C@@H]2CSSC[C@H](NC(=O)CN)C(=O)N[C@@H](CSSC[C@@H](C(=O)O)NC(=O)[C@H](Cc3ccc(O)cc3)NC1=O)C(=O)N[C@@H](CO)C(=O)N[C@@H](Cc1cnc[nH]1)C(=O)N1CCC[C@H]1C(=O)N1CCC[C@H]1C(=O)N2,56.5
22,"CCCC[C@@H]1NC(=O)[C@H](CC2C=Nc3ccccc32)NC(=O)[C@H](Cc2ccccc2)NC(=O)[C@@H]2CSSC[C@H](NC(=O)CN)C(=O)N[C@@H](CSSC[C@@H](C(=O)O)NC(=O)[C@@H]3CCCN3C1=O)C(=O)N[C@@H](CO)C(=O)N[C@@H](CCCC)C(=O)N1CCC[C@H]1C(=O)N[C@@H](CC)C(=O)N2 (stereo not given in full) (H-GCCS[Nle]P[Abu]CF[X1][Nle]PC-OH; disulfide 2-8, 3-13)",22.1
23,CCC[C@@H]1NC(=O)[C@H](Cc2c[nH]c3ccccc23)NC(=O)[C@H]([C@H](C)CC)NC(=O)[C@@H]2CSSC[C@H](NC(=O)CN)C(=O)N[C@@H](CSSC[C@@H](C(=O)O)NC(=O)[C@H](Cc3ccc(O)cc3)NC1=O)C(=O)N[C@@H](CO)C(=O)N[C@@H](Cc1cnc[nH]1)C(=O)N1CCC[C@H]1C(=O)N[C@@H](CC)C(=O)N2,47.5
24,CCCC[C@@H]1NC(=O)[C@H](CC)NC(=O)[C@H]([C@H](C)CC)NC(=O)[C@@H]2CSSC[C@H](NC(=O)CN)C(=O)N[C@@H](CSSC[C@@H](C(=O)O)NC(=O)[C@@H]3CCCN3C1=O)C(=O)N[C@@H](CO)C(=O)N[C@@H](CCCC)C(=O)N1CCC[C@H]1C(=O)N1CCC[C@H]1C(=O)N2,31.3
25,"CCCC[C@@H]1NC(=O)[C@H](CC)NC(=O)[C@H](Cc2ccccc2)NC(=O)[C@@H]2CSSC[C@H](NC(=O)CN)C(=O)N[C@@H](CSSC[C@@H](C(=O)O)NC(=O)[C@@H]3CCCN3C1=O)C(=O)N[C@@H](CO)C(=O)N[C@@H](Cc1cnc[nH]1)C(=O)N1CCC[C@H]1C(=O)N[C@@H](CC)C(=O)N2 (H-GCCSHP[Abu]CF[Abu][Nle]PC-OH; disulfide 2-8, 3-13)",35.5

# From ChEMBL document CHEMBL3232963, “Discovery of a potent and selective α3β4 nicotinic acetylcholine receptor antagonist from an α-conotoxin synthetic combinatorial library” (J Med Chem, 2014)
